Results from different studies.
Lines come from different studies, so protocols differ.
Target: Muscle, skeletal receptor tyrosine-protein kinase (MUSK, Homo sapiens, UniProt O15146)
Residues used in one study (O15146 24-869): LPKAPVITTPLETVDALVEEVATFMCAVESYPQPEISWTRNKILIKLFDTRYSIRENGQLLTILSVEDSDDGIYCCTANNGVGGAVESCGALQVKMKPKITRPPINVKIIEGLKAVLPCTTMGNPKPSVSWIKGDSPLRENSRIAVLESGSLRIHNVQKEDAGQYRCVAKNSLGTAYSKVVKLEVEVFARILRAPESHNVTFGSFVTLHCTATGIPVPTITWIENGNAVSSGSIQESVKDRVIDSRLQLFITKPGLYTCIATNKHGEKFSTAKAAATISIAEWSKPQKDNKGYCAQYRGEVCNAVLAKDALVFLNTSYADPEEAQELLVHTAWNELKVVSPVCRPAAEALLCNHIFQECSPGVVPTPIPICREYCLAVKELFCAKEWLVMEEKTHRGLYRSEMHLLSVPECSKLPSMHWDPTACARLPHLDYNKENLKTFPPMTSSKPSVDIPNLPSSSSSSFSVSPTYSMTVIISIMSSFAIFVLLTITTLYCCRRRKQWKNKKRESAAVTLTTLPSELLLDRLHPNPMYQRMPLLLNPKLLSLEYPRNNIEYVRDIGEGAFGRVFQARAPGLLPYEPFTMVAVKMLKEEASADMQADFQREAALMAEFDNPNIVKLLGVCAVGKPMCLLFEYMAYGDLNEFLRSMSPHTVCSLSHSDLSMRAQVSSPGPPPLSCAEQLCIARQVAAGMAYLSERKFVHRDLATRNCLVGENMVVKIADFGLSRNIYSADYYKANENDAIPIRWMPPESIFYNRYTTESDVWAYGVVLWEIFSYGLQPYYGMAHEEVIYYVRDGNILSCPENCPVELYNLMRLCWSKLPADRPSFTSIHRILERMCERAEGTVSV

The remaining binding of `O=C(c1ccc(Nc2nccc(-c3cc4ccccc4s3)n2)cc1)N1CCC(N2CCCC2)CC1` is reported as 72% (binding, competition with immobilised ligand; 1 µM).
With `C=CC(=O)N1CCC(C(=O)NCC(=O)N2CCN(c3nc(-c4cnc(N)nc4C(F)F)nc(N4CCOCC4)n3)CC2)CC1` the remaining binding was 79% (binding, competition with immobilised ligand; 1 µM).
For `COc1cnc(Nc2cccc(S(N)(=O)=O)c2)nc1N1CCN(c2ccccc2)C(=O)C1`, the remaining binding was 99% (binding, competition with immobilised ligand; 1 µM).
`CCC(=O)N[C@H]1CC[C@@H](C(=O)N(C)c2ccc(-c3nc4ccccc4o3)cc2)C1` has a remaining binding of 100% (cell-free assay, competition with immobilised ligand; 1 µM).
With `CN(c1nccc(-c2cnn3ncccc23)n1)C1CC1` the remaining binding was 100% (binding; 1 µM).
The remaining binding of `O=C(NCCCN1CCOCC1)c1ccc(Nc2ncc(Cl)c(-c3ccc(Cl)s3)n2)cc1` is reported as 54% (binding, competition with immobilised ligand; 1 µM).
With `Cc1c(NC(=O)c2cc(C(N)=O)nc3cc(F)ccc23)c(C(F)(F)F)nn1Cc1ccc(C#N)cc1` the remaining binding was 95% (cell-free assay, competition with immobilised ligand; 1 µM).
For `C[C@@H]1CCN(c2nccc(-c3cnn4ncccc34)n2)C1`, the remaining binding was 92% (binding; 1 µM).
`N#Cc1ccc(Nc2ccc3[nH]c(=O)[nH]c3c2)c(Cl)c1` gave a remaining binding of 100% (cell-free assay, competition with immobilised ligand; 1 µM).
For `Cc1cnn2ncc(-c3ccnc(N(C)C)n3)c2c1`, the remaining binding was 79% (binding; 1 µM).
`CCCCN(CCCC)C(=O)CN1C[C@@H](c2cc(OC)c3c(c2)OCO3)[C@H](C(=O)O)[C@H]1CC(C)(C)CCC` has a remaining binding of 78.7% (cell-free assay, competition with immobilised ligand; 1 µM).
For `CC1CCCN1c1nccc(-c2cnn3ncccc23)n1` (stereo not shown), the remaining binding was 100% (binding; 1 µM).
The remaining binding of `COc1ncc2cc3ccccc3nc2c1C#N` is reported as 100% (cell-free assay, competition with immobilised ligand; 5 µM).
`O=C(NCc1ncc(C(F)(F)F)cc1Cl)c1ccc2c(c1)C1(CCS(=O)(=O)CC1)[C@@H](C1CC1)N2S(=O)(=O)c1ccc(F)cc1` gave a remaining binding of 79% (cell-free assay, competition with immobilised ligand; 1 µM).
The remaining binding of `CCN1CCN(Cc2ccc(C(=O)Nc3ccc(C)c(Oc4ccc5c(c4)CC(=O)N5)c3)cc2C(F)(F)F)CC1` is reported as 100% (binding, competition with immobilised ligand; 1 µM).
With `CN(CCCC(F)(F)F)c1nccc(-c2cnn3ncccc23)n1` the remaining binding was 100% (binding; 1 µM).
With `Nc1ncc2c(n1)-c1c([nH]c3ccc(C#CC4CC4)cc13)CCCC2` the remaining binding was 100% (binding, competition with immobilised ligand; 1 µM).
`Cc1cnc(Nc2ccc(C(=O)N3CCC(N4CCCC4)CC3)cc2)nc1-c1cc2ccccc2s1` has a remaining binding of 30% (binding, competition with immobilised ligand; 1 µM).
The remaining binding of `CN(C)c1nccc(-c2cnc3ncccn23)n1` is reported as 83% (binding; 1 µM).
For `CC(=O)c1c(NS(C)(=O)=O)c2cc(-c3ccc(Cl)cc3)c(-c3ccc(Cl)cc3Cl)nc2n(C)c1=O`, the remaining binding was 99% (cell-free assay, competition with immobilised ligand; 1 µM).
The remaining binding of `N[C@@H]1CCN(c2nccc(-c3cnn4ncccc34)n2)C1` is reported as 100% (binding; 1 µM).
For `O=C(NCC1CCOCC1)c1n[nH]cc1NC(=O)c1c(F)cccc1F`, the remaining binding was 88% (binding, competition with immobilised ligand; 1 µM).
